This is a sample that favours compounds with a hit; in the whole collection about 3.7% have one here.
EBI2 antag: antagonists of human EBI2 receptor | inhibition, % at 5 µM | EBI2 beta-arrestin recruitment, luminescence, 7a,25-OHC stimulated | P32249 | 360,000 compounds, 0.81% hits | AID 651636; in the data active = inhibition above about 38%;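 also: enzyme fragment complementation signal reports receptor beta-arrestin coupling in cells; 0% = agonist plus DMSO wells and 100% = wells without agonist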
Target sequence (P32249 whole entry, looked up, the tested form may be a part): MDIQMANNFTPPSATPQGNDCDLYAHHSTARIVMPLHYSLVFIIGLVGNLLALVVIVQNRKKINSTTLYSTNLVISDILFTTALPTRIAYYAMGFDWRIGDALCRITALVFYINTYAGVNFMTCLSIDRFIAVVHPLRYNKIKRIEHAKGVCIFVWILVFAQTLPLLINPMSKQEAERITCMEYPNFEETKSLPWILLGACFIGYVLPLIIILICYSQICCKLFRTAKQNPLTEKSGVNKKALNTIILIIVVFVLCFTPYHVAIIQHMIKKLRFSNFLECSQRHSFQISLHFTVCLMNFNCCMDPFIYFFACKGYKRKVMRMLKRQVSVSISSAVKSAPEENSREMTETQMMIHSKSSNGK
Myeloid diff MLP: promotes myeloid progenitor differentiation | ER-HoxA9 myeloid progenitors, lysozyme-GFP differentiation, flow cytometry | calls only at 10 µM | 360,000 compounds, 1% hits | AID 624256;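 active = normalized GFP-positive differentiation at or above the plate's own cutoff, the solvent-only control mean plus 3 SD; inconclusive = no clear call, values can overlap the other calls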;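 also: cells exposed to compound for four days before flow analysis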
MC4R antagonist: blocks human MC4R cAMP signaling; P32245; MC4R-expressing cells, MTII-stimulated cAMP, LANCE TR-FRET; inhibition, % at 6.5 µM; 360,000 compounds, 0.48% hits;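 active = inhibition above its plate's cutoff, the mean of tested wells on that plate plus 3 SD, cut at about 29% in these data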;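 also: 0% = Melanotan II alone and 100% = Melanotan II plus saturating MCL0020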
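Material – human MC4R-expressing U2OS cells · Repeats – no replicates · Detection – TR-FRET with Eu-cAMP and labeled anti-cAMP, 671 nm · Times – compound 30 min, challenge 1 h, detection 1 h · Compound – single nominal compound dose of 6.5 µM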
Granule exo inh: lytic granule exocytosis inhibition; TALL-104 LAMP-1 surface exposure, flow cytometry; cells stimulated with thapsigargin and PMA; inhibition, % at 10 µM; 360,000 compounds, 0.66% hits;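 active = inhibition above about 55%, limit read from the data; inconclusive = no clear call, values can overlap the other calls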
MC4R barr agon: agonists of human melanocortin 4 receptor (MC4R) beta-arrestin. P32245. U2OS MC4R beta-arrestin complementation, luminescence; percent of melanotan II response, DMSO zero. activation, % at 8.9 µM. 360,000 compounds, 0.98% hits;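 active = activation above a per-plate cutoff, the mean activation of sample wells on that plate plus 3 SD, cut at about 8% in these data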
Active calls of the source: *; ! = not confirmed by another sample.

CCc1cccc(NC(=O)COC(=O)c2c(C)nn(-c3ccccc3)c2C)c1 was read as EBI2 antag 1, Myeloid diff MLP inactive, MC4R antagonist -1, Granule exo inh -8 and MC4R barr agon 0.
`O=C(CCl)Nc1cccc(Oc2ccccc2)c1` gave EBI2 antag -3, Myeloid diff MLP inactive, MC4R antagonist -5, Granule exo inh 0 and MC4R barr agon 8.9*.
`Cc1ccccc1N1CC(=O)N(c2ccccc2C)CC1=O` gave EBI2 antag -3, Myeloid diff MLP inactive, MC4R antagonist 15, Granule exo inh -1 and MC4R barr agon 1.
Screening Cc1nn(CCO)c2nc(-c3cccs3)cc(C(F)(F)F)c12 returned EBI2 antag 6, Myeloid diff MLP inactive, MC4R antagonist -6, Granule exo inh -2 and MC4R barr agon 8.5*.
For Oc1cccc2ccc(Nc3ccccn3)nc12 the results were EBI2 antag 8, Myeloid diff MLP inactive, MC4R antagonist 3, Granule exo inh 0 and MC4R barr agon 8.7*.
COc1ccc2c(c1)c(CC(=O)Nc1cc(C)ccc1C)c(C)n2C(=O)c1ccc(Cl)cc1 was read as EBI2 antag 32, Myeloid diff MLP active, MC4R antagonist 3, Granule exo inh -6 and MC4R barr agon -2.
For CCCCNc1c(-c2ccc(SC(C)CC)c(OC)c2)nc2ccc(C)cn12 (stereo not drawn) the results were EBI2 antag 55*, Myeloid diff MLP inactive, MC4R antagonist 28, Granule exo inh -2 and MC4R barr agon -1.
For CC(C)N(C(=O)[C@H]1C[C@H](CC(=O)NCCCN(C)C)C(=O)N2CCc3c([nH]c4cc(-c5ccco5)ccc34)[C@]12C)C(C)C the results were EBI2 antag 2, Myeloid diff MLP inactive, MC4R antagonist 15, Granule exo inh 4 and MC4R barr agon 1.
`CCCn1ncc(CN2CCC(n3nccc3NC(=O)c3ccccc3Cl)CC2)c1C` gave EBI2 antag -4, Myeloid diff MLP inactive, MC4R antagonist -5, Granule exo inh 2 and MC4R barr agon 1.
Screening O=C(CCNC(=O)c1ccccc1Cl)Nc1ccc(S(=O)(=O)Nc2nccs2)cc1 returned EBI2 antag -1, Myeloid diff MLP inactive, MC4R antagonist 0, Granule exo inh 4 and MC4R barr agon 0.
CC1CCCN(S(=O)(=O)c2ccc(C(=O)Nc3nnc(-c4ccccc4Cl)o3)cc2)C1 (stereo not drawn) was read as EBI2 antag 0, Myeloid diff MLP active, MC4R antagonist 6, Granule exo inh 2 and MC4R barr agon 0.
Screening O=c1c(O[C@H]2O[C@@H](CO)[C@H](O)[C@@H](O)[C@@H]2O)c(-c2ccc(O)cc2)oc2cc(O)cc(O)c12 returned EBI2 antag 0, Myeloid diff MLP inactive, MC4R antagonist 0, Granule exo inh 68* and MC4R barr agon -1.
For CCc1ccc(NC(=O)CSc2nncn2-c2cccnc2)cc1 the results were EBI2 antag -1, Myeloid diff MLP inactive, MC4R antagonist 9, Granule exo inh -3 and MC4R barr agon 0.
`Cc1ccc(S(=O)(=O)c2nc(S(C)(=O)=O)sc2N2CCCCC2C)cc1` (stereo not drawn) gave EBI2 antag -4, Myeloid diff MLP active, MC4R antagonist 1, Granule exo inh 1 and MC4R barr agon -2.
Screening O=C(CNC(=O)[C@@H]1Cc2ccccc2CN1)NCc1ccco1 returned EBI2 antag -13, Myeloid diff MLP active, MC4R antagonist 1, Granule exo inh -6 and MC4R barr agon 0.
Screening C#CCOCCOCCOCCNc1nc(N2CCN(C(=O)[C@H]([C@@H](C)O)n3cc(CCCCN)nn3)CC2)nc(N2CCN(C(=O)[C@H](CCCCN)n3cc(CC(C)O)nn3)CC2)n1 (stereo partly drawn) returned EBI2 antag 0, Myeloid diff MLP inactive, MC4R antagonist -4, Granule exo inh -5 and MC4R barr agon 0.
`CCOC(=O)C1CCN(CCC(=O)Nc2cccc(Cl)c2)CC1` gave EBI2 antag -3, Myeloid diff MLP inactive, MC4R antagonist 0, Granule exo inh 1 and MC4R barr agon -1.
`COc1ccccc1OCCOCCOc1ccc(C)cc1Br` gave EBI2 antag 8, Myeloid diff MLP active, MC4R antagonist -2, Granule exo inh -1 and MC4R barr agon -2.
Screening Cc1ccc(OCc2n[nH]c(=S)n2C2CCCCC2)cc1 returned EBI2 antag 4, Myeloid diff MLP inactive, MC4R antagonist 16, Granule exo inh -3 and MC4R barr agon 5.
Screening Cc1cc(Br)c2nc(-c3ccccc3)c(Cc3cccc(Cl)c3)n2c1 returned EBI2 antag 2, Myeloid diff MLP inactive and Granule exo inh 6.
`Cc1ccc(-c2nn3cnnc3c3ccccc23)cc1` gave EBI2 antag -11, Myeloid diff MLP inactive, MC4R antagonist 13, Granule exo inh -3 and MC4R barr agon -1.
Screening CCOc1ccc(N=C2NC(=O)S/C2=C\c2ccc(N(C)C)cc2)cc1 returned EBI2 antag 17, Myeloid diff MLP active, MC4R antagonist -2, Granule exo inh 1 and MC4R barr agon 2.
Screening CC(CN1CCCCC1)NC(=O)c1scnc1-c1ccccc1 (stereo not drawn) returned EBI2 antag -5, Myeloid diff MLP inactive and Granule exo inh 7.
Screening COc1ccccc1N(CC(=O)NC1CCCC1)S(=O)(=O)c1ccc(C)cc1 returned EBI2 antag -6, Myeloid diff MLP inactive, MC4R antagonist 4, Granule exo inh 16 and MC4R barr agon -1.
Screening Nc1cc(Cl)ccc1Nc1ccncc1 returned EBI2 antag 0, Myeloid diff MLP inactive, MC4R antagonist 1, Granule exo inh 12 and MC4R barr agon -1.
Screening COc1ccc(-c2nnc(N3CCCCC3)c3ccccc23)cc1 returned EBI2 antag 7, Myeloid diff MLP inactive, MC4R antagonist 6, Granule exo inh 0 and MC4R barr agon 2.
`CC(C)(C)N1CC(OC(N)=O)C1` gave EBI2 antag -6, Myeloid diff MLP active, MC4R antagonist 9, Granule exo inh 14 and MC4R barr agon 0.
Screening O=[N+]([O-])c1cccc(OCCCN2CCC(Cc3ccccc3)CC2)c1 returned EBI2 antag 5, Myeloid diff MLP inactive, MC4R antagonist 10, Granule exo inh 86* and MC4R barr agon 2.
For CCOC(=O)C1=C(C)N=c2sc(=Cc3cc(Cl)c(OCC(=O)O)c(Cl)c3)c(=O)n2C1c1cccc(OC)c1 (stereo not drawn) the results were EBI2 antag 22, Myeloid diff MLP active, MC4R antagonist 9, Granule exo inh 0 and MC4R barr agon 1.
For Cc1ccccc1-n1c(C)cc(/C=C(\C#N)C(=O)NCC2CCCO2)c1C (stereo not drawn) the results were EBI2 antag 9, Myeloid diff MLP inactive, MC4R antagonist 3, Granule exo inh 0 and MC4R barr agon -1.
COc1ccc(S(=O)(=O)Nc2ccc(F)cc2F)cc1C(=O)N1CCOCC1 was read as EBI2 antag 9, Myeloid diff MLP inactive, MC4R antagonist 16, Granule exo inh -6 and MC4R barr agon 1.

Bioassay records (PubChem BioAssay)
